Converted amounts (≈) assume the structure as drawn.
Tests used:
Type in all cases: functional
P388 [1] = test: Growth inhibition of mouse P388 cells after 48 hrs by particle counting method; conditions: P388, 48 h
Method in brief: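 Murine P388 lymphocytic leukemia cells in 10% horse serum/Fisher medium, preincubated 24 hrs. Serial dilutions of the compounds were added and cells grown 48 hrs. Cell numbers were counted with a Z1 Coulter particle counter, and the ED50 for growth inhibition was calculated.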

[2] = Growth inhibition of human MXPC3 cells after 48 hrs by particle counting method; conditions: MXPC3, 48 h
MCF7 = test: Growth inhibition of human MCF7 cells after 48 hrs by particle counting method; conditions: MCF7, 48 h
SF-268 = test: Growth inhibition of human SF268 cells after 48 hrs by particle counting method; conditions: SF-268, 48 h
NCI-H460 = test: Growth inhibition of human NCI-H460 cells after 48 hrs by particle counting method; conditions: NCI-H460, 48 h
KM-20L2 = test: Growth inhibition of human KM20L2 cells after 48 hrs by particle counting method; conditions: KM-20L2, 48 h
DU-145 = test: Growth inhibition of human DU145 cells after 48 hrs by particle counting method; conditions: DU-145, 48 h
P388 [3] = test: In vivo antitumor activity against mouse P388 cells at 4 to 800 mg/ kg; conditions: dose mg/ kg 4-800

Structure (SMILES)	GI50 (P388 [1])	GI50 [2]	GI50 (MCF7)	GI50 (SF-268)	GI50 (NCI-H460)	GI50 (KM-20L2)	GI50 (DU-145)	T/C (P388 [3])
CCCCCCCCCCC/C=C/[C@@H](O)[C@H](CO[C@@H]1O[C@H](CO)[C@@H](O)[C@H](O)[C@H]1O)NC(=O)CCCCCCCCCCCCCCCCC [TURBOSTATIN 2]	0.15 µg/mL (≈ 0.214 µM)	1 µg/mL (≈ 1.43 µM)	0.39 µg/mL (≈ 0.557 µM)	1.9 µg/mL (≈ 2.71 µM)	0.53 µg/mL (≈ 0.757 µM)	0.35 µg/mL (≈ 0.5 µM)	1.7 µg/mL (≈ 2.43 µM)	–
CCCCCCCCCCC/C=C/[C@@H](O)[C@H](CO[C@@H]1O[C@H](CO)[C@@H](O)[C@H](O)[C@H]1O)NC(=O)CCCCCCCCCCCCCCC [TURBOSTATIN 1]	0.27 µg/mL (≈ 0.402 µM)	0.71 µg/mL (≈ 1.06 µM)	0.44 µg/mL (≈ 0.655 µM)	0.98 µg/mL (≈ 1.46 µM)	0.34 µg/mL (≈ 0.506 µM)	0.35 µg/mL (≈ 0.521 µM)	1.6 µg/mL (≈ 2.38 µM)	–
NCCS(=O)(=O)O [TAURINE]	–	–	–	–	–	–	–	123
CCCCCCCCCCC/C=C/[C@@H](O)[C@H](CO[C@@H]1O[C@H](CO)[C@H](O)[C@H](O)[C@H]1O)NC(=O)CCCCCCCCCCCCCCC [TURBOSTATIN 3]	0.25 µg/mL (≈ 0.372 µM)	1.6 µg/mL (≈ 2.38 µM)	0.48 µg/mL (≈ 0.714 µM)	1.9 µg/mL (≈ 2.83 µM)	0.55 µg/mL (≈ 0.818 µM)	0.48 µg/mL (≈ 0.714 µM)	2.6 µg/mL (≈ 3.87 µM)	–
CCCCCCCCCCC/C=C/[C@@H](O)[C@H](CO[C@@H]1O[C@H](CO)[C@H](O)[C@H](O)[C@H]1O)NC(=O)CCCCCCCCCCCCCCCCC [TURBOSTATIN 4]	0.29 µg/mL (≈ 0.414 µM)	0.93 µg/mL (≈ 1.33 µM)	0.44 µg/mL (≈ 0.629 µM)	1.5 µg/mL (≈ 2.14 µM)	0.49 µg/mL (≈ 0.7 µM)	0.41 µg/mL (≈ 0.586 µM)	2.6 µg/mL (≈ 3.71 µM)	–
